From ChEMBL document CHEMBL1125296, “Structure-activity relationships associated with 3,4,5-triphenyl-1H-pyrazole-1-nonanoic acid, a nonprostanoid prostacyclin mimetic” (J Med Chem, 1992)

Columns and labels:
Prostacyclin receptor = Prostacyclin receptor (Homo sapiens, UniProt P43119); test: IC50 value was evaluated by measuring the displacement of [3H]iloprost from Prostaglandin I2 receptor
Summary of the method: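 Platelet plasma membranes (200 μg) incubated with 5 nM [3H]iloprost in 10 mM MgCl2, 1 mM EGTA, 50 mM Tris/HCl pH 7.4 at 0-4 °C for 90-120 min; diluted with ice-cold Tris buffer, rapidly filtered on GF/C, washed four times, bound radioactivity counted by scintillation; IC50 for displacement.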

Homo sapiens = species: Homo sapiens; test: Inhibition of ADP-induced human platelet aggregation; assay type: functional, organism-based
Summary of the method: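 Human blood drawn into 1/10 volume 3.8% sodium citrate, spun 10 min at 140g for platelet-rich plasma; compound in DMSO added to PRP 3 min before ADP (5.86 μM); aggregation followed by Born aggregometry (Mustard modification) against vehicle controls; IC50 from dose-response curves.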

Chain of Prostacyclin receptor (P43119 whole entry): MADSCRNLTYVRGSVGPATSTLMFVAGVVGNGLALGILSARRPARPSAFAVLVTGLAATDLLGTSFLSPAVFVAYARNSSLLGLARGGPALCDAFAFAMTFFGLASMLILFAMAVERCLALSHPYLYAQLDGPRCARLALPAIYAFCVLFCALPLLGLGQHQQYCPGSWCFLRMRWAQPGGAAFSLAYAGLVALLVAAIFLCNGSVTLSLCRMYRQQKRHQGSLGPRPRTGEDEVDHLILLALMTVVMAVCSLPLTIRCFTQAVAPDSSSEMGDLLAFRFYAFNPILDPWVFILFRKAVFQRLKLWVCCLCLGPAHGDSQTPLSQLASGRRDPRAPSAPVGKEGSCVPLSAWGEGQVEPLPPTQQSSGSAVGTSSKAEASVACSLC

| SMILES | IC50 (Prostacyclin receptor) | IC50 (Homo sapiens) |
| --- | --- | --- |
| O=C(O)CCCCCCCCn1cc(-c2ccccc2)c(-c2ccccc2)n1 | 0.35 µM | 4.5 µM |
| CS(=O)(=O)NC(=O)CCCCCCCCn1nc(-c2ccccc2)c(-c2ccccc2)c1-c1ccccc1 | – | 5.9 µM |
| c1ccc(-c2nn(CCCCCCCCc3nnn[nH]3)c(-c3ccccc3)c2-c2ccccc2)cc1 | – | 1.04 µM |
| O=C(O)CCCCCCn1ncc(-c2ccccc2)c1-c1ccccc1 | – | > 92 µM |
| O=C(O)CCCCCCCCn1ncc(-c2ccccc2)c1-c1ccccc1 | 0.7 µM | 5.8 µM |
| CC(C)(C)OC(=O)COCCCCCCn1nc(-c2ccccc2)c(-c2ccccc2)c1-c1ccccc1 | – | > 62 µM |
| O=C(O)CCCCCCCCn1cc(-c2ccccc2)cn1 | > 10 µM | > 105 µM |
| O=C(O)CCCCCCCCn1nc(-c2ccccc2)cc1-c1ccccc1 | > 10 µM | > 66 µM |
| O=C(O)CCCCCCCCCn1ncc(-c2ccccc2)c1-c1ccccc1 | – | > 82 µM |
| O=C(O)CCCCCCCCCn1cc(-c2ccccc2)c(-c2ccccc2)n1 | – | > 81 µM |
| CCc1c(-c2ccccc2)nn(CCCCCCCCC(=O)O)c1-c1ccccc1 | – | > 79 µM |
| O=C(O)CCCCCCn1cc(-c2ccccc2)c(-c2ccccc2)n1 | – | > 92 µM |
| O=C(O)CCCCCCCCn1nc(-c2ccccc2)c(Cc2ccccc2)c1-c1ccccc1 | – | > 68 µM |
| O=C(O)CCCCCCCn1cc(-c2ccccc2)c(-c2ccccc2)n1 | – | > 85 µM |
| O=C(O)CCCCCCCn1ncc(-c2ccccc2)c1-c1ccccc1 | 0.16 µM | 1.5 µM |
| N#CCCCCCCCCn1nc(-c2ccccc2)c(-c2ccccc2)c1-c1ccccc1 | – | > 72 µM |

Other lines, results leading:

| IC50 (Prostacyclin receptor) | IC50 (Homo sapiens) | SMILES |
| --- | --- | --- |
| 0.16 µM | 0.4 µM | O=C(O)CCCCCCCCn1nc(-c2ccccc2)c(-c2ccccc2)c1-c1ccccc1 |
| – | 33 µM | NC(=O)CCCCCCCCn1nc(-c2ccccc2)c(-c2ccccc2)c1-c1ccccc1 |
| – | 0.44 µM | O=C(O)COCCCCCCn1nc(-c2ccccc2)c(-c2ccccc2)c1-c1ccccc1 |
| – | 22 µM | O=C(O)CS(=O)(=O)CCCCCCn1nc(-c2ccccc2)c(-c2ccccc2)c1-c1ccccc1 |
| – | > 68 µM | CNC(=O)CCCCCCCCn1nc(-c2ccccc2)c(-c2ccccc2)c1-c1ccccc1 |
| – | 5.5 µM | O=C(O)CCCCCCCCCn1nc(-c2ccccc2)c(-c2ccccc2)c1-c1ccccc1 |
| – | 18.6 µM | O=C(O)CCCCCCCCCCn1nc(-c2ccccc2)c(-c2ccccc2)c1-c1ccccc1 |
| – | 3.4 µM | O=C(O)CCCCCCCn1nc(-c2ccccc2)c(-c2ccccc2)c1-c1ccccc1 |
| – | 0.87 µM | O=C(O)CSCCCCCCn1nc(-c2ccccc2)c(-c2ccccc2)c1-c1ccccc1 |
| – | 6.5 µM | O=C(O)C[S+]([O-])CCCCCCn1nc(-c2ccccc2)c(-c2ccccc2)c1-c1ccccc1 (stereo not given) |
| – | 22.4 µM | O=C(O)CCCCCCn1nc(-c2ccccc2)c(-c2ccccc2)c1-c1ccccc1 |
| – | > 78 µM | O=C(O)CCCCCn1nc(-c2ccccc2)c(-c2ccccc2)c1-c1ccccc1 |
| – | 4.3 µM | COC(=O)CCCCCCCCn1nc(-c2ccccc2)c(-c2ccccc2)c1-c1ccccc1 |
